Molecules are shown by their SMILES. The source made the active and inactive calls. The calls are words filed in the database; no cut-off is given here.

The Kd is a measure of binding affinity in units of concentration.

Assay [1] addresses T1, Chromodomain Y-like protein (Homo sapiens) (UniProt Q9Y232).
T1 sequence (whole entry): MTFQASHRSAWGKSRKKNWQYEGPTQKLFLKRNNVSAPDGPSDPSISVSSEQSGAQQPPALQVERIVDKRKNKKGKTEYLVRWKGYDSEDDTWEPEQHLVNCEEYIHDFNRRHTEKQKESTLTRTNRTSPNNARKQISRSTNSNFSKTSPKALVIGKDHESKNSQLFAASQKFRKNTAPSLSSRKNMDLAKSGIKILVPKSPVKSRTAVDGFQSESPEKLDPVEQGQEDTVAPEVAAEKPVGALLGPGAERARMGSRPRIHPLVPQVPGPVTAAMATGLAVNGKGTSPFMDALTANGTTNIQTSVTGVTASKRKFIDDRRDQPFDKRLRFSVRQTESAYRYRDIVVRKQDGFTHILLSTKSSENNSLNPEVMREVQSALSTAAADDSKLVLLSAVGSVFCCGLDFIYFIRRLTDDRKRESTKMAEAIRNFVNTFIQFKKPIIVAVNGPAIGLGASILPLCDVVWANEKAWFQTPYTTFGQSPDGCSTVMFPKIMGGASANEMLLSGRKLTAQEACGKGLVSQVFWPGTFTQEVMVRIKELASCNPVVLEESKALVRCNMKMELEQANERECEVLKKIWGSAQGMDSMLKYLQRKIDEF
Kind of assay: Inhibition of CDYL in human HEK293T cells assessed as increase in MYT1 mRNA expression at 50 to 200 uM incubated for 24 hrs by RT-qPCR analysis. The assay is classed as cell-based. The gist of the method:
(§1)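 SH-SY5Y or HEK-293T cells grown in DMEM with 10% FBS and treated with compound for 24 h. mRNA quantified by SYBR green RT-qPCR after DNase treatment, 2^-ΔΔCt method with GAPDH as reference, relative to DMSO. Mean ± S.E.M. of triplicate experiments, Student's t-test.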
(Quantitative PCR measures a nucleic acid by following its amplification.)

Assay [2] concerns the target T2, Chromodomain Y-like protein (Mus musculus) (UniProt Q9WTK2).
T2 sequence (whole entry): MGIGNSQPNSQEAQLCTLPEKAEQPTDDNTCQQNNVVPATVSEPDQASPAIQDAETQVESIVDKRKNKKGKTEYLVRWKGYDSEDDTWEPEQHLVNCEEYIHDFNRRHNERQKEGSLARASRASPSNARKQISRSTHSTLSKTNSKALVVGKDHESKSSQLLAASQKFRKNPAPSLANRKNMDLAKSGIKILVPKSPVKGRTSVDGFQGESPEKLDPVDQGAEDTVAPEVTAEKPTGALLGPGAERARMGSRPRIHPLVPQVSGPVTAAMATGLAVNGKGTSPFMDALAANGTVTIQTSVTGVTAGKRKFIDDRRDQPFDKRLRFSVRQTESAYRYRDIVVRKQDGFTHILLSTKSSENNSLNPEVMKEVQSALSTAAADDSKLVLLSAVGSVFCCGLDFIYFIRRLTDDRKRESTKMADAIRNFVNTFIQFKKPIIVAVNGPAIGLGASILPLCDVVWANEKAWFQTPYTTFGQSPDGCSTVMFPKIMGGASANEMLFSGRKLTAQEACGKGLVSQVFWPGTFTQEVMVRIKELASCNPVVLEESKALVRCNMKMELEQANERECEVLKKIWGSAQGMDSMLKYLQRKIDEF
Kind of assay: Inhibition of CDYL in C57BL/6 mouse hippocampal neurons as increase in MYT1 mRNA expression at 150 uM incubated for 24 hrs by RT-qPCR analysis. In outline: (§2)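 Mouse cortical or hippocampal neurons, dissociated with trypsin and kept in Neurobasal/B27, treated with 150 µM compound for 24 h. mRNA measured by SYBR green RT-qPCR with the 2^-ΔΔCt method, GAPDH as reference, relative to DMSO. Mean ± S.E.M. of triplicate experiments, Student's t-test.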

Assay [3] has as its target T3, Chromodomain Y-like protein (Homo sapiens, UniProt Q9Y232).
T3 sequence (Q9Y232 whole entry): T1 sequence (whole entry)
Briefly: Binding affinity to recombinant human N-terminal GST-tagged CDYL (1 to 60 residues) expressed in Escherichia coli […] by SPR analysis. The gist of the method: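 GST-tagged chromodomain expressed in E. coli BL21 with 0.2 mM IPTG at 28 °C for 6 h. Purified on GSTrap, tag removed with PreScission protease. Amine-coupled to CM5 chip at pH 4.0–4.5 (5000–10000 RU). Compound run as a 1.5- or 2-fold series from 100 µM in PBSP with 5% DMSO, 25 °C, 30 µL/min, 60 s association and 60 s dissociation.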
For orientation: In SPR one partner is held on a chip, and binding of the other changes the refractive index at the surface.

Assay [4] has as its target T2, Chromodomain Y-like protein (Mus musculus). Kind of assay: Inhibition of CDYL in C57BL/6 mouse hippocampal neurons as increase in BDNF mRNA expression at 150 uM incubated for 24 hrs by RT-qPCR analysis. In outline: as §2
Assay [5] has the same target. Kind of assay: Inhibition of CDYL in C57BL/6 mouse cortical neurons as increase in MYT1 mRNA expression at 150 uM incubated for 24 hrs by RT-qPCR analysis. The gist of the method:
as §2

For assay [6] the target is unchanged. Briefly: Inhibition of CDYL in C57BL/6 mouse hippocampal neurons assessed as induction of dendritic branching at 150 uM incubated for 24 hrs by DAPI staining confocal microscopic method. In outline:
(§3)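 Mouse hippocampal or cortical neurons on poly-D-lysine given 150 µM compound or DMSO at DIV 5 for 24 h, then fixed in 4% PFA. Stained for MAP2 with DAPI nuclei and imaged by confocal microscopy. Dendrite crossings counted by Sholl analysis at 10 µm intervals. Mean ± S.E.M. of triplicates, Student's t-test.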

Assay [7] shares this target. Briefly: Inhibition of CDYL in C57BL/6 mouse cortical neurons assessed as induction of dendritic branching at 150 uM incubated for 24 hrs by DAPI staining confocal microscopic method. The gist of the method: as §3
The target of assay [8] is T1, Chromodomain Y-like protein (Homo sapiens). Kind of assay: Inhibition of CDYL in human SH-SY5Y cells assessed as decrease in enrichment of H3K27me3 at MYT1 promoter site at 150 uM incubated for 24 hrs by ChIP-qPCR analysis. The assay is classed as cell-based. The gist of the method: (§4)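 About 1×10^7 SH-SY5Y cells given 150 µM compound or DMSO for 24 h, fixed in 1% formaldehyde for 10 min. Chromatin immunoprecipitated overnight-style (12 h, 4 °C) with CDYL or H3K27me3 antibody, captured on Protein A/G beads, washed, decrosslinked at 65 °C. Promoter DNA quantified by qPCR, mean ± S.E.M. of triplicate experiments, Student's t-test.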

Assay [9] shares this target. Kind of assay: Inhibition of CDYL in human SH-SY5Y cells assessed as decrease in enrichment of H3K27me3 at BDNF promoter site at 150 uM incubated for 24 hrs by ChIP-qPCR analysis. The assay is classed as cell-based. In outline: as §4
The target in assay [10] is T2, Chromodomain Y-like protein (Mus musculus). Kind of assay: Inhibition of CDYL in C57BL/6 mouse hippocampal neurons as increase in VGF mRNA expression at 150 uM incubated for 24 hrs by RT-qPCR analysis. The gist of the method: as §2
The target in assay [11] is T1, Chromodomain Y-like protein (Homo sapiens). Kind of assay: Inhibition of CDYL in human SH-SY5Y cells assessed as increase in MYT1 mRNA expression incubated for 24 hrs by RT-qPCR analysis. The assay is classed as cell-based. The gist of the method:
as §1

The target of assay [12] is T2, Chromodomain Y-like protein (Mus musculus). Kind of assay: Inhibition of CDYL in C57BL/6 mouse cortical neurons as increase in BDNF mRNA expression at 150 uM incubated for 24 hrs by RT-qPCR analysis. In outline:
as §2

Turning to `O=C(Cn1c(=O)oc2ccccc21)N1CCC(N2CCCC2)CC1`, the result in [1], in [2], in assay [4], in assay [5], in assay [6] and in assay [7] was Active. Besides, the result in assay [10] and in assay [12] was Active. Besides, the Kd in assay [3] came out at 500 nM. Besides, the inhibition result in assay [8] and in assay [9] was “Active” each time. Moreover, the Activity result in assay [11] was “Dose-dependent effect”.
